# Entries after “also recorded” stand apart in the source; their conditions may differ.
# Tests used:
# Antares [1] = molecular target: T1, Antares (Oplophorus gracilirostris, UniProt Q9GV45, A31E/A60N/A81I/F95D/I117V/K70R/L54V/L99Q/M102K/N193R/P142E/Q151K/Q38R/Q45L/V71I/Y165I)
# Antares [2] = molecular target: T1, Antares; assay: Decay of Antares luminescence signal over time; type: biochemical; details: purified Antares, 60 min
# [3] = Solubility testing in PEG-300-based injectable formulation; type: physicochemical; details: for Maximum amount that could be administered IP in the PEG-300 formulation: injection volume limit of ~0.5 mL, mice; for Relative solubility in the PEG-300-based formulation: comparison in words; for Maximum soluble dose: IP injection, injectable formulation
# Procedure, shortened: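 Formulation: 10% ethanol (v/v), 10% glycerol (v/v), 10% 2-hydroxypropyl-β-cyclodextrin (w/v), 35% PEG-300 (v/v) in water. Pre-weighed compound was dissolved or suspended in ethanol, then combined with the other components and vortexed 15 min to make a 28 mM solution or suspension. […] IP dose was limited by an injection volume of ~0.5 mL.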
# AkaLuc = AkaLuc with AkaLumine, intrapulmonary locations; cited from earlier work
# Orange CaMBI [4] = type: in vivo, mice; details: sustained-release HFz (P-407)
# Procedure, shortened: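 Transgenic mice doubly hemizygous for albumin-Cre and CAG-LSL-Orange CaMBI 110, abdominal hair removed, anesthetized with IP ketamine 200 mg/kg in 100 µL water. Test compound given with poloxamer-407 in 480 µL water. Imaged in a lab-built system, time-lapse with <1 s exposures on a consumer digital camera, with vasopressin given. Decay fitted as monoexponential.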
# Antares [5] = molecular target: T1, Antares; assay: Hydrodynamic transfection and bioluminescence imaging of nude mice; type: in vivo
# Antares [6] = molecular target: T1, Antares; assay: Enzymatic analysis of Antares with furimazine analogs; type: biochemical; details: purified Antares; for Vmax and thereby kcat compared to furimazine: DPBS with 0.01% FBS
# [7] = type: in vivo, mice
# Procedure, shortened: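 Male C57Bl/6 mice, 4 months old, received three daily IP injections: 12 mg P-407 in 480 µL water; 12 mg P-407 plus 1.7 mg test compound in 480 µL water; or test compound in P-407 at 1.3 or 4.2 µmol. Body weight was tracked. On day 4 mice were euthanized by CO2 and cardiac exsanguination, with terminal blood taken for CBC and serum biochemistry. Lung, liver and kidney were examined histologically.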
# Antares [8] = molecular target: T1, Antares; details: limited amount of furimazine that can be administered; cited from earlier work
# Orange CaMBI [9] = details: liver; cited from earlier work
# [10] = previously published PEG-300-based aqueous formulation; cited from earlier work
# Antares [11] = molecular target: T1, Antares; assay: Spectral analysis of Antares with furimazine analogs; type: biochemical; details: 400 to 700 nm
# [12] = Substrate stability at 37 °C in DPBS with or without 10% FBS; type: in vitro ADME
# physchem = details: aqueous with cosolvent or surfactant or cyclodextrin
# [13] = 1.3 μmol IP, PEG-300 formulation, mouse liver
smiles,measurement,setting,value
"O=c1c(Cc2ccco2)nc2c(Cc3ccccc3)[nH]c(-c3ccc(O)cc3)cn1-2 [compound A, 8-benzyl-2-(furan-2-ylmethyl)-6-(4-hydroxyphenyl)imidazo[1,2-a]pyrazin-3(7H)-one]",Total integrated output compared with furimazine,"Antares [1]; 1.3 μmol IP, PEG-300 vehicle, liver",more total integrated output
same,Decrease of light output over time compared with the other substrates,Antares [2],decreased more rapidly over time
same,Appearance at 28 mM in the PEG-300-based formulation,"[3]; 28 mM, backlit image",insoluble pellet
CN(C)c1ccc(/C=C/C=C/C2=N[C@@H](C(=O)O)CS2)cc1 [AkaLumine],Detectable light per reporter molecule relative to FLuc and D-luciferin,AkaLuc,~ 13 times
"Nc1cccc(-c2cn3c(=O)c(Cc4ccco4)nc-3c(Cc3ccccc3)[nH]2)c1 [compound C, 6-(3-aminophenyl)-8-benzyl-2-(furan-2-ylmethyl)imidazo[1,2-a]pyrazin-3(7H)-one]",Maximum amount that could be administered IP in the PEG-300 formulation,[3],4.2 µmol
"O=c1c(Cc2ccco2)nc2c(Cc3ccccc3)[nH]c(-c3cccc(O)c3)cn1-2 [compound B, 8-benzyl-2-(furan-2-ylmethyl)-6-(3-hydroxyphenyl)imidazo[1,2-a]pyrazin-3(7H)-one]",Time signals were bright enough to be seen by the naked eye in the dark,Orange CaMBI [4],> 1 h
same,Time of peak brightness after substrate injection,Orange CaMBI [4]; liver,24 min
same,Time after injection at which brightness dropped to half of its peak,Orange CaMBI [4]; monoexponential kinetics,~ 60 min
same,Saturating dose,"Antares [1]; IP, PEG-300 formulation, liver",4.2 µmol
same,Light (brightness) relative to the maximum/saturating dose of furimazine,"Antares [1]; substrate at saturating (maximal) dose, IP, Antares-expressing transgenic mice",approximately four-fold
same,Integrated signal over 20 min compared with Antares2-DTZ,Antares [5]; 4.2 μmol HFz IP,significantly exceed that of Antares2-DTZ
same,Integrated signal over 20 min compared with LumiScarlet-8pyDTZ,Antares [5]; 4.2 μmol HFz IP,"appeared higher than that of LumiScarlet-8pyDTZ, but narrowly missed statistical significance"
same,Persistence of emission,"Antares [5]; 4.2 μmol HFz IP, 20 min",uniquely sustained emission
same,Relative solubility in the PEG-300-based formulation,[3],noticeably more soluble than compounds A and C
same,Maximum amount that could be administered IP in the PEG-300 formulation,[3],up to 13.3 μmol
same,kcat/KM compared to furimazine,Antares [6],higher kcat/KM
same,"Gross examination of organs and histology of liver, lung and kidney","[7]; HFz with P-407, three daily IP injections, listed as HFz",no signs of toxicity; also recorded: no abnormalities were found
O=c1c(Cc2ccco2)nc2c(Cc3ccccc3)[nH]c(-c3ccccc3)cn1-2 [furimazine],Photon output of Antares relative to FLuc in vivo,Antares [8],~ three-fold
same,Duration of previous Orange CaMBI imaging sessions,Orange CaMBI [9],≤ 6 min
same,Maximum dosage limited by poor aqueous solubility,[10],1.3 µmol
same,Solubility in the PEG-300-based formulation,"[3]; 35% PEG-300, 10% ethanol, 10% glycerol, 10% hydroxypropylcyclodextrin in water",2.8 mM
same,Relative solubility in the PEG-300-based formulation,[3],more soluble than DTZ
"O=c1c(Cc2ccco2)nc2c(Cc3ccccc3)[nH]c(-c3cccc(O)c3F)cn1-2 [compound D, 8-benzyl-6-(2-fluoro-3-hydroxyphenyl)-2-(furan-2-ylmethyl)imidazo[1,2-a]pyrazin-3(7H)-one]",Effect on emission spectrum of Antares,Antares [11],do not alter the emission spectrum of Antares
same,Signal output compared with HFz,Antares [1]; [13],brighter signal outputs than HFz
same,Stability in serum compared to furimazine,[12],retaining the improved stability in serum
same,Vmax and thereby kcat compared to furimazine,Antares [6],improved Vmax and thereby kcat versus furimazine
"Nc1cccc(-c2cn3c(=O)c(Cc4ccco4)nc-3c(Cc3ccccc3)[nH]2)c1F [compound E, 6-(3-amino-2-fluorophenyl)-8-benzyl-2-(furan-2-ylmethyl)imidazo[1,2-a]pyrazin-3(7H)-one]",Effect on emission spectrum of Antares,Antares [11],do not alter the emission spectrum of Antares
same,Improvement of signal output over HFz,Antares [1]; [13],approximately three-fold
same,Signal output compared with HFz,Antares [1]; [13],brighter signal outputs than HFz
same,Stability in serum compared to furimazine,[12],retaining the improved stability in serum
same,Vmax and thereby kcat compared to furimazine,Antares [6],improved Vmax and thereby kcat versus furimazine
"Nc1cccc(-c2cn3c(=O)c(Cc4ccco4)nc-3c(Cc3ccccc3F)[nH]2)c1F [compound F, 6-(3-amino-2-fluorophenyl)-8-(2-fluorobenzyl)-2-(furan-2-ylmethyl)imidazo[1,2-a]pyrazin-3(7H)-one]",Peak signal compared to compound E,"Antares [1]; 1.3 μmol, in vivo",further increase in peak signal
same,"Light from mouse liver, 1.3 μmol FFz compared with 4.2 μmol HFz",Antares [1]; IP,more light
same,"Light, 4.2 μmol compared with 1.3 μmol of FFz",Antares [1]; IP,more light
same,Brightness compared with AkaLuc with AkaLumine,"Antares [5]; 1.3 μmol FFz IP, not statistically significant",tended to produce more brightness
same,solubility,physchem,8.8 mM
same,Vmax and thereby kcat compared to compound E,Antares [6],higher Vmax and thereby kcat
same,"Body weight, blood chemistry, or histology",[7]; 1.3 μmol FFz in P-407 daily for three days,No abnormalities
same,Blood chemistry,"[7]; 4.2 μmol FFz, daily for three days",abnormal blood chemistry
same,Dose that can be safely administered,"[7]; in P-407, IP, mice",1.3 µmol
"O=c1c(Cc2ccccc2)nc2c(-c3ccccc3)[nH]c(-c3ccccc3)cn1-2 [DTZ, diphenylterazine, reference compound]",Maximum soluble dose,[3],1 µmol
"Oc1c(Cc2ccccc2)nc2c(-c3ccncc3)nc(-c3ccccc3)cn12 [8pyDTZ, reference compound]",Maximum soluble dose,[3],4 µmol
